Compound activity from PubChem.
SENP6 block: inhibitors of human SENP6 protease; Recombinant SENP6 catalytic domain, aminoluciferin luminescence; inhibition, % at 10 µM; 330,000 compounds, 1.8% hits; AID 2599;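 active = inhibition above about 50% at the single tested dose, limit read from the data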;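 note: plate controls were DMSO wells with enzyme for no effect and DMSO wells lacking enzyme for full effect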
SENP7 block: SENP7 protease inhibition; Q9BQF6; recombinant SENP7, Z-RLRGG-aminoluciferin luminescence, 40 min; inhibition, % at 5 µM; 330,000 compounds, 1.5% hits; AID 434973;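 active = inhibition above about 50% at the single test dose, limit read from the data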;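 note: plate controls were DMSO with enzyme for no effect and no enzyme buffer wells for full effect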
UBC13 polyUb: blocks human UBC13 polyubiquitin chain formation; inhibition, % at 20 µM; 330,000 compounds, 0.47% hits; P61088; TR-FRET; in the data active = inhibition above about 45%, passing the limit was not always enough
Apaf-1 inh: inhibitors of human Apaf-1 apoptosome; O14727; reconstituted apoptosome caspase-3 activity, DEVD-Rh110 fluorescence; inhibition, % at 20 µM; 330,000 compounds, 0.71% hits; AID 489030; active = inhibition of at least 40% at 20 µM;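 note: plate controls were DMSO wells for no effect and DEVD-CHO caspase inhibitor wells for full effect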
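Material: reconstituted apoptosome with Apaf-1, cytochrome c, caspase-9, procaspase-3, dATP; medium: pH 7.5 Hepes buffer with CHAPS, BSA, DTT; also added: cytochrome c and DEVD-Rh110 substrate; timing: 30 min plus 50 min, RT; signal: Rh110 fluorescence intensity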
SENP8 block-1: SENP8 (human) protease inhibition; Q96LD8; recombinant SENP8, Nedd8 substrate fluorescence; inhibition, % at 20 µM; 360,000 compounds, 0.64% hits; in the data active = inhibition mostly above about 40%, no sharp cut-off; inactive = mostly below about 27%
SENP8 block-2: inhibitors of human SENP8 protease | Q96LD8 | inhibition, % at 10 µM | purified SENP8, Z-RLRGG-aminoluciferin cleavage, luminescence | 330,000 compounds, 1.2% hits; in the data active = inhibition above about 50%
SENP8 confirm: human SENP8 inhibition, confirmed; shares compounds with SENP7 block; Recombinant SENP8, Z-RLRGG-aminoluciferin luminescence, 60 min; inhibition, % at 12.5 µM; 6,200 compounds, 40% hits; AID 488912;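 active = mean inhibition across replicates above about 50%, limit read from the data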
SENP6 confirm: human SENP6 inhibition, confirmed; shares compounds with SENP7 block; recombinant SENP6, Z-RLRGG-aminoluciferin luminescence; inhibition, % at 12.5 µM; 6,200 compounds, 58% hits
SENP7 conf: human SENP7 inhibition, confirmed. shares compounds with SENP7 block. recombinant SENP7, Z-RLRGG-aminoluciferin luminescence, 40 min. inhibition, % at 12.5 µM. 6,200 compounds, 69% hits. AID 488917
Casp3 SENP sel: inhibits human caspase-3 in SENP selectivity test. shares compounds with SENP7 block. 6,200 compounds, 60% hits. AID 488918. inhibition, % at 12.5 µM. purified caspase-3, Z-DEVD-aminoluciferin luminescence, 60 min;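 active = mean inhibition above about 50%, limit read from the data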;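 note: plate controls were enzyme with DMSO for no effect and wells without caspase-3 for full effect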
Luc interf: luminescence interference (SENP counter-screen). shares compounds with SENP7 block. Pre-incubated SENP8/Z-RLRGG-aminoluciferin, luciferase luminescence interference. inhibition, % at 12.5 µM. 6,200 compounds, 39% hits;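 active = mean inhibition above about 50% when retested at one dose, limit read from the data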;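 note: plate controls were DMSO wells with completed reaction for no effect and substrate without enzyme for full effect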
* hit, by the source's call; . = no result given. Only some compounds are listed: those with a hit (about 3% of all), similar ones and a draw of the others.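 Rule for the calls, unless noted: active = mean inhibition above about 50% in the one-dose retest (limit read from the data); inactive = the rest.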

SMILES	SENP6 block	SENP7 block	UBC13 polyUb	Apaf-1 inh	SENP8 block-1	SENP8 block-2	SENP8 confirm	SENP6 confirm	SENP7 conf	Casp3 SENP sel	Luc interf
CN(C)n1cnc2ccsc2c1=O	7	3	6	-7	5	8	.	.	.	.	.
CCN1CCCC1CNCC(O)COc1ccc(C(C)(C)C)cc1C (centres undefined)	2	-6	2	1	18	-8	.	.	.	.	.
COCCn1c(C)cc(C(=O)COC(=O)c2cccnc2SC)c1C	87*	85*	-19	2	7	78*	86*	86*	98*	91*	69*
CCOC(=O)C1=C(COC(=O)/C=C/c2ccc([N+](=O)[O-])cc2)NC(=O)NC1C (centres undefined)	-21	-8	-18	8	-1	-9	.	.	.	.	.
O=C(COc1ccccc1)N/N=C/c1ccc([N+](=O)[O-])o1	-5	4	-10	2	5	0	.	.	.	.	.
C=CCNc1nc2cc(-c3cccc(NC(C)=O)c3)sc2c(=O)n1C	.	.	.	.	-143	.	.	.	.	.	.
COc1ccc(C)cc1Nc1nc(N)c2ccccc2n1	10	2	5	-4	-47	0	.	.	.	.	.
COc1ccc2c(c1)C1OCCC1C(c1ccco1)N2 (centres undefined)	-3	42	41	-12	-460	56*	64*	64*	91*	88*	75*
Cc1ccnc(N2C(=O)c3ccccc3C2O)c1 (centres undefined)	85*	90*	4	3	-1	81*	82*	82*	98*	96*	88*
COc1ccc(C(=O)N2CCCC(C(N)=O)C2)cc1S(=O)(=O)N1CCOCC1 (centres undefined)	-3	-1	3	-9	0	3	.	.	.	.	.
Cc1nc(NC(=O)c2ccccc2)sc1-c1csc(N)n1	0	68*	10	16	-24	30	57*	53*	77*	65*	61*
CCCCOc1ccc(-c2cc(C(=O)NNC(=S)NCC)c3ccccc3n2)cc1	101*	93*	-32	12	-269	94*	98*	99*	103*	98*	65*
CCSc1nnc(NC(=O)C2CSC3(C)CCC(=O)N23)s1 (centres undefined)	0	6	4	-9	14	8	.	.	.	.	.
O=C(Nc1ccc(OC(=O)c2ccco2)cc1)c1ccco1	83*	86*	6	-6	14	29	67*	62*	90*	53*	80*
O=C1CCN(Cc2ccccc2)C=C1c1ccc(C(F)(F)F)cc1	15	-5	-10	10	-12	-6	.	.	.	.	.
O=C(/C=C/c1ccc(OC2CSC2)cc1)c1ccccc1	38	55*	7	24	11	54*	-2	15	6	-7	26
C(=N\NC1=Nc2cccc3cccc1c23)/c1ccccc1	62*	48	-16	25	27	33	28	26	83*	35	13
Cc1cc(C)cc(NC(=O)N2CCc3ccccc3C2)c1	55*	43	-7	-5	5	24	43	37	69*	50*	51*
COC(=O)Cc1c(O)ccn(Cc2ccc(OC)c(OC)c2)c1=O	-17	1	-2	-8	16	-2	.	.	.	.	.
COc1cc(NS(=O)(=O)c2ccc(NC(=O)/C(=C/c3ccccc3Cl)NC(=O)c3ccccc3)cc2)nc(OC)n1	64*	4	-21	12	17	3	-20	-17	-3	-7	-5
O=C(O)CC1S/C(=N\N=C2\C(=O)Nc3ccccc32)N(c2ccc(O)cc2)C1=O (centres undefined)	6	1	15	1	30	5	.	.	.	.	.
Cc1ccc(CN2CCN(Cc3ccncc3)CC2CCO)o1 (centres undefined)	76*	7	-7	-8	19	-9	-20	-21	-9	-10	-6
Cc1c(C(=O)Nc2cnccn2)oc2ccccc12	24	3	11	-10	5	-13	.	.	.	.	.
O=C(Nc1ccc(F)cc1)c1nsc(Cl)c1Cl	94*	83*	1	-2	32	84*	62*	87*	97*	90*	57*
COC(=O)Nc1nnc(-c2ccc(OC)cc2)s1	68*	75*	10	-22	-329	49	50*	55*	85*	85*	52*
SMILES	SENP6 block	SENP7 block	UBC13 polyUb	Apaf-1 inh	SENP8 block-1	SENP8 block-2	SENP8 confirm	SENP6 confirm	SENP7 conf	Casp3 SENP sel	Luc interf
O=C(Nc1ccc(N2CCCC2)cc1)c1cccc(Cl)c1	88*	94*	3	3	30	87*	3	56*	51*	73*	9
O=C(Nc1c(-c2ccc3c(c2)OCO3)[nH][nH]c1=O)c1cnccn1	.	.	.	.	27	.	.	.	.	.	.
Nc1nc(Cl)c(N)c(NCC2(CO)CC(CCc3ccccc3)C2)n1 (centres undefined)	.	.	.	.	-232	.	.	.	.	.	.
COC(=O)c1cccc(CSc2nc3ccccc3[nH]2)c1	65*	72*	2	7	19	47	50	50*	83*	64*	68*
Cc1ccc(S(=O)(=O)CCC(=O)Nc2nc(-c3ccncc3)cs2)cc1	52*	-7	3	1	1	5	10	6	-7	-1	0
Cc1c(C(=O)N(C)CCC#N)oc2ccc(S(=O)(=O)N3CCOCC3)cc12	1	-2	0	-11	5	-9	.	.	.	.	.
COC(=O)c1c(N)sc(C(=O)NCCc2ccccc2)c1C	88*	89*	2	-10	-67	75*	85*	82*	95*	89*	85*
COc1ccc2c(c1)OC[C@H]1[C@H]2N2C(=O)[C@H](C)NC(=O)[C@@]2(C)[C@H]1c1ccccc1	6	-5	0	-5	18	9	.	.	.	.	.
O=C(O)c1ccccc1CSc1nc2ccccc2o1	85*	62*	-3	-2	15	57*	77*	75*	91*	90*	81*
CC(CN1CCN(CCOCCO)CC1)CN1c2ccccc2Sc2ccc(Cl)cc21 (centres undefined)	.	.	.	.	-18	.	.	.	.	.	.
COc1ccc(C(=O)COC(=O)C(CCSC)NC(=O)COc2ccccc2)c(OC)c1 (centres undefined)	9	-3	0	21	10	8	.	.	.	.	.
